Measured values published in ChEMBL document CHEMBL4043285 (J Med Chem, 2018).
pIC50: −log10 of the molar value. Calls of active or inactive are those of the source. The calls are words filed in the database; no cut-off is given here.

Key:
[1] = Inhibition of Aurk mouse L929sA cells transfected with human Fas assessed as reduction in cell growth after 24 hrs in presence of TNF by Hoechst 33342 staining-based microscopic assay
Summary of the method: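 L929sAhFAS cells exposed to compound; total cell number is counted after 24 h. IC50 is fitted from a dose–response curve of cell growth.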

Aurora kinase B = Aurora kinase B (Homo sapiens, UniProt Q96GD4); test: Inhibition of human recombinant AurKB after 4 hrs by ADP-Glo assay
Aurora kinase B, sequence (Q96GD4 whole entry): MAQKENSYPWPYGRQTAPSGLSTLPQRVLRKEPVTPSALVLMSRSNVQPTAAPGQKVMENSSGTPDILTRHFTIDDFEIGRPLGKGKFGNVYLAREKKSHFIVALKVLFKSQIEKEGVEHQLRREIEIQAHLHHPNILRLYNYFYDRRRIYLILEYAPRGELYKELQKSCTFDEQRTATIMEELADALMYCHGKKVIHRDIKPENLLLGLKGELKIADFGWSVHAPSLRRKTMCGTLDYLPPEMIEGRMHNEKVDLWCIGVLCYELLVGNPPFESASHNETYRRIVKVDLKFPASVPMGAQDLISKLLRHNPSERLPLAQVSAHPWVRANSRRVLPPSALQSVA

Mus musculus = test: Protection against TNF-induced hypothermia in TNF-induced SIRS C57BL/6J mouse model at 50 mg/kg administered via oral gavage treated 1.5 hrs prior to TNF challenge by thermometric analysis; assay type: functional, organism-based
Summary of the method: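 Mice were dosed orally by gavage at 50 mg/kg, 1.5 h before challenge with murine TNF (mTNF).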

Aurk (Aurora kinase) [2] = test: Inhibition of Aurk in mouse L929sA cells transfected with human Fas assessed as increase in nuclear area at 3 uM after 24 hrs in presence of TNF by Hoechst 33342 staining-based microscopic assay relative to control; assay type: cell-based
Aurk (Aurora kinase) [3] = test: Inhibition of Aurk in mouse L929sA cells transfected with human Fas assessed as reduction in cell growth at 3 uM after 24 hrs in presence of TNF by Hoechst 33342 staining-based microscopic assay relative to control
[4] = Inhibition of Aurk mouse L929sA cells transfected with human Fas assessed as increase in nuclear area after 24 hrs in presence of TNF by Hoechst 33342 staining-based microscopic assay
Summary of the method: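 L929sAhFAS cells treated with compound; mean nuclear area is measured and fitted as a sigmoidal dose–response curve.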

Aurora kinase A = target: T1, Aurora kinase A (Homo sapiens, UniProt O14965); test: Inhibition of human recombinant AurKA after 4 hrs by ADP-Glo assay
T1 sequence (O14965 whole entry): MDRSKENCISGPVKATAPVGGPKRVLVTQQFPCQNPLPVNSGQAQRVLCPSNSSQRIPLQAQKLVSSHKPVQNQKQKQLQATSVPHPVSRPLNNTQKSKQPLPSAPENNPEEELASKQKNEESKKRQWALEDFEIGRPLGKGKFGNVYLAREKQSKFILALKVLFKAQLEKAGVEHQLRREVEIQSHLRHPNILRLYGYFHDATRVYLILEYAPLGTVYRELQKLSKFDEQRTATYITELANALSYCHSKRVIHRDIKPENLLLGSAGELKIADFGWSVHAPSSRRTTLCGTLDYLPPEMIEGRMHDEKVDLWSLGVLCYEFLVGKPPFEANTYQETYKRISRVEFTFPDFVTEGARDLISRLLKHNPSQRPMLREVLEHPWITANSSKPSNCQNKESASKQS

[5] = target: T2, Receptor-interacting serine/threonine-protein kinase 1 (Homo sapiens, UniProt Q13546); test: Inhibition of human recombinant RIPK1 after 4 hrs by ADP-Glo assay
T2 sequence (Q13546 whole entry): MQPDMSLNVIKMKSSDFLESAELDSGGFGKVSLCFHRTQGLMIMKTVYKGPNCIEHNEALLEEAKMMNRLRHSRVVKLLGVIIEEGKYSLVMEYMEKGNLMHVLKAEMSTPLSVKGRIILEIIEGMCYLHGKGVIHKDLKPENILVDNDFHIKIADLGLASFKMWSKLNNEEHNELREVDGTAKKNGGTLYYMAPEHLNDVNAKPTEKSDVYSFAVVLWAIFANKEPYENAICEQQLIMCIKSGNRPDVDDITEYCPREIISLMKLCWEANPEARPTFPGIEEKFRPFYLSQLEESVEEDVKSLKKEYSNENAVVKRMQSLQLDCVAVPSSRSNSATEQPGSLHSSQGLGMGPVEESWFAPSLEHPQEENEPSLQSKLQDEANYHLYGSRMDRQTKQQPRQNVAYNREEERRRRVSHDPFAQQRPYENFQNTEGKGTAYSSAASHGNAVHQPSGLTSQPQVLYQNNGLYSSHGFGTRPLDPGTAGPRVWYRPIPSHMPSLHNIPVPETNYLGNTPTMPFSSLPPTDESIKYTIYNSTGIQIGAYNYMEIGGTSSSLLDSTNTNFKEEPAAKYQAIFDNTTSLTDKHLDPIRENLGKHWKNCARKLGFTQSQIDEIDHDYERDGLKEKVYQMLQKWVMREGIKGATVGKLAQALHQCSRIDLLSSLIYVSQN

[6] = target: T3, Receptor-interacting serine/threonine-protein kinase 1 (Mus musculus) (UniProt Q60855); test: Inhibition of RIPK1 in mouse L929sA cells transfected with human Fas assessed as inhibition in TNF-induced necroptosis at 3 uM pretreated for 24 hrs followed by TNF and zVAD.fmk addition measured after 3 hrs by Hoechst 33342/propidium iodide staining-based assay relative to control; assay type: cell-based
T3 sequence (whole entry): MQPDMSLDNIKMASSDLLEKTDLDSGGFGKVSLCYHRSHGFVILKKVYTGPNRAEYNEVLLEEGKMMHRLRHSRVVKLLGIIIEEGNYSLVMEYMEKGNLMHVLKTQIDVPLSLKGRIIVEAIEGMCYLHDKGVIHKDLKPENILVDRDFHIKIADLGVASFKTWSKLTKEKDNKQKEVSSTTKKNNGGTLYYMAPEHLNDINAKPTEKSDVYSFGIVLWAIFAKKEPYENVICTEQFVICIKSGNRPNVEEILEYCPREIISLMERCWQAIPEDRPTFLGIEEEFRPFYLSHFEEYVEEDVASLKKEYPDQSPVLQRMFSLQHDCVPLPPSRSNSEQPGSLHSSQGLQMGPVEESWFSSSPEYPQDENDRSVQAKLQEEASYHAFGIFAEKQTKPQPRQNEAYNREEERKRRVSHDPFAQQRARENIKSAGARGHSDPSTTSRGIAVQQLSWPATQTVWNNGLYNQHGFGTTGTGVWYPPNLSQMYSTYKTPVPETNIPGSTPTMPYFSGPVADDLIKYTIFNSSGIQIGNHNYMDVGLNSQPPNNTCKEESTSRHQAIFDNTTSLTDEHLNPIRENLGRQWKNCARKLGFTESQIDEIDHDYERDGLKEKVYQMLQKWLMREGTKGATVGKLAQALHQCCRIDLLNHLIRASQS

[7] = target: T3, Receptor-interacting serine/threonine-protein kinase 1 (Mus musculus); test: Inhibition of RIPK1 in mouse L929sA cells transfected with human Fas assessed as inhibition in TNF-induced necroptosis at 3 uM pretreated for 0.5 hrs followed by TNF and zVAD.fmk addition measured after 3 hrs by Hoechst 33342/propidium iodide staining-based assay relative to control; assay type: cell-based

SMILES | pIC50 [1] | pIC50 (Aurora kinase B) | Activity (Mus musculus) | inhibition at 24 h, 3 µM (Aurk (Aurora kinase) [2]) [%] | inhibition at 24 h, 3 µM (Aurk (Aurora kinase) [3]) [%] | pIC50 [4] | pIC50 (Aurora kinase A) | pIC50 [5] | inhibition [6] [%] | inhibition [7] [%]
Cc1cc(Nc2cc(N3CCOCC3)nc(Nc3ccc(NC(=O)C4CC4)cc3)n2)n[nH]1 | < 5.52 | 6.07 | Active | < 50 | < 50 | < 5.52 | 6.37 | – | – | –
CN1C(=O)NC(Cc2c[nH]c3c(Cl)cccc23)C1=O (configuration not stated) | – | < 5.52 | Active | – | – | – | < 5.52 | – | – | –
Cc1cc(Nc2cc(N3CCN(C)CC3)nc(Nc3ccc(NC(=O)C4CC4)cc3)n2)n[nH]1 | < 5.52 | 5.87 | Active | < 50 | < 50 | < 5.52 | 6.53 | 6.75 | – | –
Cc1cc(Nc2cc(N3CCCCC3)nc(Nc3ccc(NC(=O)C4CC4)cc3)n2)n[nH]1 | < 5.52 | 6.02 | inactive | < 50 | < 50 | < 5.52 | – | – | – | –
Cc1cc(Nc2nc(Sc3ccc(NC(=O)C4CCCCC4)cc3)nc(N3CCN(C)CC3)n2)n[nH]1 | 6.48 | 6.64 | – | – | – | 6.40 | 6.68 | 5.61 | < 50 | < 50
Cc1[nH]nc(Nc2nc(Sc3ccc(NC(=O)C4CC4)cc3)nc(N3CCCCC3)n2)c1C | < 5.52 | – | – | < 50 | < 50 | < 5.52 | – | – | < 50 | < 50
Cc1[nH]nc(Nc2nc(Nc3ccc(NC(=O)C4CC4)cc3)nc(N3CCN(C)CC3)n2)c1C | < 5.52 | – | – | < 50 | < 50 | < 5.52 | – | – | < 50 | < 50
Cc1[nH]nc(Nc2nc(Nc3ccc(NC(=O)C4CC4)cc3)nc(N3CCOCC3)n2)c1C | < 5.52 | – | – | < 50 | < 50 | < 5.52 | – | – | < 50 | < 50
Cc1[nH]nc(Nc2cc(N3CCCCC3)nc(Nc3ccc(NC(=O)C4CC4)cc3)n2)c1C | < 5.52 | – | – | < 50 | < 50 | < 5.52 | – | – | < 50 | < 50
Cc1[nH]nc(Nc2nc(Sc3ccc(NC(=O)C4CCCCC4)cc3)nc(N3CCOCC3)n2)c1C | < 5.52 | – | – | < 50 | < 50 | < 5.52 | – | – | < 50 | < 50
Cc1[nH]nc(Nc2nc(Nc3ccc(NC(=O)C4CC4)cc3)nc(N3CCCCC3)n2)c1C | < 5.52 | – | – | < 50 | < 50 | < 5.52 | – | – | < 50 | < 50
